Laboratory results published in ChEMBL document CHEMBL2040734, “Benzothiazoles: search for anticancer agents” (2012).

Tests used:
Type in all cases: functional
SK-OV-3 [1] = assay: Cytotoxicity against human SKOV3 cells assessed as cell growth at 0.01 uM after 48 hrs by sulforhodamine B assay; conditions: SK-OV-3, 48 h, read-out: Activity
RXF 393 = assay: Cytotoxicity against human RXF393 cells assessed as cell growth at 0.01 uM after 48 hrs by sulforhodamine B assay; conditions: RXF 393, 48 h, read-out: Activity
PC-3 = assay: Cytotoxicity against human PC3 cells assessed as cell growth at 0.01 uM after 48 hrs by sulforhodamine B assay; conditions: PC-3, 48 h, read-out: Activity
T47D = assay: Cytotoxicity against human T47D cells assessed as cell growth at 0.01 uM after 48 hrs by sulforhodamine B assay; conditions: read-out: Activity
RPMI-8226 = assay: Cytotoxicity against human RPMI8226 cells assessed as cell growth at 0.1 uM after 48 hrs by sulforhodamine B assay; conditions: RPMI-8226, 48 h, read-out: Activity
KM12 = assay: Cytotoxicity against human KM12 cells assessed as cell growth at 0.1 uM after 48 hrs by sulforhodamine B assay; conditions: KM12, 48 h, read-out: Activity
SNB-19 [2] = assay: Cytotoxicity against human SNB19 cells assessed as cell growth at 0.1 uM after 48 hrs by sulforhodamine B assay; conditions: SNB-19, 48 h, read-out: Activity
U-251 [3] = assay: Cytotoxicity against human U251 cells assessed as cell growth at 0.1 uM after 48 hrs by sulforhodamine B assay; conditions: U-251, 48 h, read-out: Activity
HCC 2998 = assay: Cytotoxicity against human HCC2998 cells assessed as cell growth at 100 uM after 48 hrs by sulforhodamine B assay; conditions: HCC 2998, 48 h, read-out: Activity
In short: (§1)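 Five-dose NCI panel run at 0.01, 0.1, 1, 10 and 100 µM. Cells were in RPMI 1640 with 5% FBS and 2 mM L-glutamine, seeded at 5000–40,000 cells/well and pre-incubated 24 h. Drug was diluted from a DMSO stock into medium with 50 µg/ml gentamicin. Exposure was 48 h at 37 °C, 5% CO2. Cells were fixed with cold TCA and stained with 0.4% SRB, read at 515 nm. Percent growth came from time-zero, control and test absorbances.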

HCT-15 = assay: Cytotoxicity against human HCT15 cells assessed as cell growth at 100 uM after 48 hrs by sulforhodamine B assay; conditions: HCT-15, 48 h, read-out: Activity; in short: as §1
SK-MEL-5 = assay: Cytotoxicity against human SK-MEL-5 cells assessed as cell growth at 100 uM after 48 hrs by sulforhodamine B assay; conditions: SK-MEL-5, 48 h, read-out: Activity
CAKI-1 = assay: Cytotoxicity against human Caki1 cells assessed as cell growth at 100 uM after 48 hrs by sulforhodamine B assay; conditions: CAKI-1, 48 h, read-out: Activity
In short: (§2)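 NCI-60 five-dose screen. Cells were grown in RPMI 1640 with 5% FBS and 2 mM L-glutamine and preincubated 24 h. Compound (DMSO stock) was tested at 0.01, 0.1, 1, 10 and 100 µM for 48 h at 37 °C. Cells were fixed in situ with cold TCA (final 10%) and stained with 0.4% SRB. A515 was read, and percent growth was calculated against time-zero and control plates.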

TK-10 = assay: Cytotoxicity against human TK10 cells assessed as cell growth at 100 uM after 48 hrs by sulforhodamine B assay; conditions: TK-10, 48 h, read-out: Activity
COLO 205 = assay: Cytotoxicity against human COLO205 cells assessed as cell growth at 1 uM after 48 hrs by sulforhodamine B assay; conditions: COLO 205, 48 h, read-out: Activity; in short: as §2
IGROV-1 = assay: Cytotoxicity against human IGROV1 cells assessed as cell growth at 1 uM after 48 hrs by sulforhodamine B assay; conditions: IGROV-1, 48 h, read-out: Activity
MOLT-4 = assay: Cytotoxicity against human MOLT4 cells assessed as cell growth at 10 uM after 48 hrs by sulforhodamine B assay; conditions: MOLT-4, 48 h, read-out: Activity
SF-295 [4] = assay: Cytotoxicity against human SF295 cells assessed as cell growth at 10 uM after 48 hrs by sulforhodamine B assay; conditions: SF-295, 48 h, read-out: Activity
SNB-19 [5] = assay: Cytotoxicity against human SNB19 cells assessed as cell growth at 10 uM after 48 hrs by sulforhodamine B assay; conditions: SNB-19, 48 h, read-out: Activity
SK-OV-3 [6] = assay: Cytotoxicity against human SKOV3 cells assessed as cell growth at 10 uM after 48 hrs by sulforhodamine B assay; conditions: SK-OV-3, 48 h, read-out: Activity
HOP-62 = assay: Cytotoxicity against human HOP62 cells assessed as cell growth at 100 uM after 48 hrs by sulforhodamine B assay; conditions: HOP-62, 48 h, read-out: Activity; in short: as §1
NCI-H522 = assay: Growth inhibition of human NCI-H522 cells after 48 hrs by sulforhodamine B assay; conditions: NCI-H522, 48 h
In short: (§3)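 Adherent NCI-60 lines were grown in RPMI 1640 with 5% FBS and 2 mM L-glutamine, plated at 5000–40,000 cells/well and preincubated 24 h. They were then exposed to five concentrations (0.01–100 µM, from a DMSO stock) for 48 h at 37 °C, 5% CO2. Cells were fixed with cold TCA (10% final, 60 min, 4 °C) and stained with 0.4% SRB. Dye was solubilized in 10 mM Tris base and A515 read. GI50 was derived from time-zero, control and treated absorbances.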

SNB-75 [7] = assay: Growth inhibition of human SNB75 cells after 48 hrs by sulforhodamine B assay; conditions: SNB-75, 48 h; in short: as §3
SK-OV-3 [8] = assay: Growth inhibition of human SKOV3 cells after 48 hrs by sulforhodamine B assay; conditions: SK-OV-3, 48 h; in short: as §3
SN12C = assay: Growth inhibition of human SN12C cells after 48 hrs by sulforhodamine B assay; conditions: for CC50: read-out: LC50 (the source's name); in short: as §3
HCT-116 = assay: Cytotoxicity against human HCT116 cells assessed as cell growth at 0.01 uM after 48 hrs by sulforhodamine B assay; conditions: HCT-116, 48 h, read-out: Activity; in short: as §1
SF-295 [9] = assay: Cytotoxicity against human SF295 cells assessed as cell growth at 0.01 uM after 48 hrs by sulforhodamine B assay; conditions: SF-295, 48 h, read-out: Activity
SNB-75 [10] = assay: Cytotoxicity against human SNB75 cells assessed as cell growth at 0.01 uM after 48 hrs by sulforhodamine B assay; conditions: SNB-75, 48 h, read-out: Activity
U-251 [11] = assay: Cytotoxicity against human U251 cells assessed as cell growth at 0.01 uM after 48 hrs by sulforhodamine B assay; conditions: U-251, 48 h, read-out: Activity
MDA-MB-435 = assay: Cytotoxicity against human MDA-MB-435 cells assessed as cell growth at 0.01 uM after 48 hrs by sulforhodamine B assay; conditions: MDA-MB-435, 48 h, read-out: Activity
NCI-H23 = assay: Cytotoxicity against human NCI-H23 cells assessed as cell growth at 10 '-5 M after 48 hrs by sulforhodamine B assay; conditions: NCI-H23, 48 h, read-out: Activity

Row | SMILES | growth at 0.01 µM (SK-OV-3 [1]) [%] | growth at 0.01 µM (RXF 393) [%] | growth at 0.01 µM (PC-3) [%] | growth at 0.01 µM (T47D) [%] | growth at 0.1 µM (RPMI-8226) [%] | growth at 0.1 µM (KM12) [%] | growth at 0.1 µM (SNB-19 [2]) [%] | growth at 0.1 µM (U-251 [3]) [%] | growth at 100 µM (HCC 2998) [%] | growth at 100 µM (HCT-15) [%] | growth at 100 µM (SK-MEL-5) [%] | growth at 100 µM (CAKI-1) [%] | growth at 100 µM (TK-10) [%] | growth at 1 µM (COLO 205) [%] | growth at 1 µM (IGROV-1) [%] | growth at 10 µM (MOLT-4) [%] | growth at 10 µM (SF-295 [4]) [%] | growth at 10 µM (SNB-19 [5]) [%] | growth at 10 µM (SK-OV-3 [6]) [%] | growth at 100 µM (HOP-62) [%] | also measured
1 | Cc1ccc2nc(Nc3c(C)cccc3C)sc2c1 | 101 | 94 | 102 | 94 | 100 | 103 | 87 | 105 | 62 | 40 | 60 | 42 | 72 | 82 | 83 | 56 | 15 | 47 | 47 | 10 | GI50 (NCI-H522): 552 nM; TGI (NCI-H522): > 100000 nM; CC50 (NCI-H522; read-out: LC50 (the source's name)): > 100000 nM; GI50 (SNB-75 [7]): 1260 nM; LC50 (SNB-75 [7]): > 100000 nM; TGI (SNB-75 [7]): > 100000 nM; LC50 (SK-OV-3 [8]): > 100000 nM; TGI (SK-OV-3 [8]): > 100000 nM; TGI (SN12C): > 100000 nM; CC50 (SN12C): > 100000 nM; growth at 0.01 µM (HCT-116): 102%; growth at 0.01 µM (SF-295 [9]): 91%; growth at 0.01 µM (SNB-75 [10]): 80%; growth at 0.01 µM (U-251 [11]): 97%; growth at 0.01 µM (MDA-MB-435): 95%; growth at 10 µM (NCI-H23): 57.5%
2 | Clc1cccc(Cl)c1Nc1nc2cccc(Cl)c2s1 | 101 | 94 | 96 | 95 | 97 | 101 | 90 | 98 | -64 | -74 | -76 | -75 | -67 | 74 | 55 | -38 | -87 | -74 | -89 | -75 | GI50 (NCI-H522): 1020 nM; TGI (NCI-H522): 2610 nM; GI50 (SNB-75 [7]): 791 nM; LC50 (SNB-75 [7]): > 100000 nM; GI50 (SK-OV-3 [8]): 1600 nM; LC50 (SK-OV-3 [8]): 5950 nM; TGI (SK-OV-3 [8]): 3080 nM; GI50 (SN12C): 772 nM; TGI (SN12C): 2120 nM; CC50 (SN12C): 4850 nM; growth at 0.01 µM (HCT-116): 104%; growth at 0.01 µM (SF-295 [9]): 93%; growth at 0.01 µM (SNB-75 [10]): 82%; growth at 0.01 µM (U-251 [11]): 104%; growth at 0.01 µM (MDA-MB-435): 96%; growth at 10 µM (NCI-H23): -10.5%
